Experimental data from different studies.
Each line is one published result; the experiments were not run side by side.
Target: Serine/threonine-protein kinase 32C (STK32C, Homo sapiens, UniProt Q86UX6)

SMILES | assay | conditions | measurement | result
CN1CC(Oc2cnc(C#N)cc2-c2ccn3nc(NC(=O)C4CC4)cc3c2)C1 | enzyme activity, inhibitor | 1 µM | inhibition | -5%
Cc1ccc(C(=O)Nc2ccc(CN3CCN(C)CC3)c(C(F)(F)F)c2)cc1C#Cc1cnc2cccnn12 | enzyme activity | 23.5 nM | remaining activity | 100%
Cc1nc(C2CCN(C(=O)c3ccc(OC(F)(F)F)cc3N)CC2)c2ncc(N3CCN(C)CC3)cc2n1 | cell-free assay, competition with immobilised ligand | 1 µM | remaining binding | 100%
CC(C)(O)[C@H]1CC[C@H](Nc2ccc3ncc(-c4cccc(C(F)(F)F)c4)n3n2)CC1 | enzyme activity, inhibitor | 1 µM | remaining activity | 83.2%
CCCCNc1ncc2c(-c3ccc(F)cc3)nn(C[C@H]3CC[C@H](N)CC3)c2n1 | target engagement in cells, inhibitor, chemoproteomics | 20 mM | inhibition | 55%
O=C(Nc1cnn(-c2csc(C(=O)NC3COC3)c2)c1)Nc1ccccc1Cl | enzyme activity, inhibitor | 5 µM | remaining activity | 113%
CN(C)C(=O)Cn1cc(-c2nc(C3(c4ccc(-c5cnc(N)nc5)cc4)CC3)no2)cn1 | cell-free assay, competition with immobilised ligand | 1 µM | remaining binding | 100%
COc1cccc2c(NCc3ccccc3)nc(-n3c(N)nc4ccccc43)nc12 | target engagement in cells, inhibitor, chemoproteomics | 20 mM | inhibition | 13.6%
O=C(Nc1cnn(-c2csc(C(=O)NC3COC3)c2)c1)Nc1c(F)cccc1Cl | enzyme activity, inhibitor | 5 µM | remaining activity | 90.7%
O=C(CSc1nc2nccnc2c(=O)n1CCc1ccccc1)Nc1nccs1 | enzyme activity, inhibitor | 10 µM | inhibition | -9%
COc1cc(Cl)c(C(=O)N[C@@H](CN[C@H]2CC[C@@H](N)CC2)Cc2ccc(C#N)cc2)cc1-c1ccc(CN[C@H](C)c2ccc(C)cc2)o1 | enzyme activity, inhibitor | 1 µM | remaining activity | 95%
Nc1ncnc2occ(-c3ccc(NC(=O)Nc4cc(C(F)(F)F)ccc4F)cc3)c12 | cell-free assay | 20 µM | remaining signal | 91%
CS(=O)(=O)Nc1cccc(-c2csc(NC(=O)CSc3nc4nccnc4c(=O)n3CCc3ccccc3)n2)c1 | enzyme activity, inhibitor | 10 µM | inhibition | -5%
